{"data": "Measured values collected from several papers", "target": "Mitogen-activated protein kinase kinase kinase 12 (MAP3K12, Homo sapiens, UniProt Q12852)", "One construct used (Q12852 1-859)": "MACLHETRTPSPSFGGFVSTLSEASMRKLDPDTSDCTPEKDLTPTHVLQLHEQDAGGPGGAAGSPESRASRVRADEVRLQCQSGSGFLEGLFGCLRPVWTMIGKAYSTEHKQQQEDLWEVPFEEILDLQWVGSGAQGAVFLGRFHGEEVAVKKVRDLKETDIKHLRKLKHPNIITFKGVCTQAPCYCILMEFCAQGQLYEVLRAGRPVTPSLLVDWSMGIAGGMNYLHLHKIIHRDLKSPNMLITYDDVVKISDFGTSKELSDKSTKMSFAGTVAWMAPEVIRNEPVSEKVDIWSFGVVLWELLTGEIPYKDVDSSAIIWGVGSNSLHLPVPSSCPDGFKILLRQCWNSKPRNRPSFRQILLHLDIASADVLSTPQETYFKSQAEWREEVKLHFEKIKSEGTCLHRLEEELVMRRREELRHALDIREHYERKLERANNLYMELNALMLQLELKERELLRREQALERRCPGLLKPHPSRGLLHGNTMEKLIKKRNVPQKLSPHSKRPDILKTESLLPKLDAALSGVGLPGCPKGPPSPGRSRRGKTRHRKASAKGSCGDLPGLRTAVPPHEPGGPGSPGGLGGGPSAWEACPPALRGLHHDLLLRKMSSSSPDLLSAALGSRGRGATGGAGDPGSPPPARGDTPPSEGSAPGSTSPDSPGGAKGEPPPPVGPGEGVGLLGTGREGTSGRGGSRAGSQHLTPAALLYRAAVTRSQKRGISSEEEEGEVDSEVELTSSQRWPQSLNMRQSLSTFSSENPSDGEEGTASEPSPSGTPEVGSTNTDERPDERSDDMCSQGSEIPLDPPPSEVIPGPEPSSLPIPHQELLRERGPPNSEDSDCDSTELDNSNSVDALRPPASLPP"}
{"Structure (SMILES)": "C[C@H]1CCN(c2nccc(-c3cnn4ncccc34)n2)C1", "effect on": "binding", "concentration": "1 µM", "remaining binding [%]": 100}
{"Structure (SMILES)": "O=C(NCCCN1CCOCC1)c1ccc(Nc2nccc(-c3cc4ccccc4s3)n2)cc1", "effect on": "binding", "method": "competition with immobilised ligand", "concentration": "1 µM", "remaining binding [%]": 54}
{"Structure (SMILES)": "O=C1CCc2cc(Nc3cc(OC4CCOCC4)c([N+](=O)[O-])cc3Cl)ccc2N1", "effect on": "cell-free assay", "method": "competition with immobilised ligand", "concentration": "1 µM", "remaining binding [%]": 100}
{"Structure (SMILES)": "CC1CCCN1c1nccc(-c2cnn3ncccc23)n1 (centres unmarked)", "effect on": "binding", "concentration": "1 µM", "remaining binding [%]": 100}
{"Structure (SMILES)": "O=C(Nc1cnc(Oc2ccc(F)cc2)nc1)N1CCc2ncccc2[C@@H]1c1ccc(F)cc1", "effect on": "cell-free assay", "method": "competition with immobilised ligand", "concentration": "1 µM", "remaining binding [%]": 100}
{"Structure (SMILES)": "O=C(NCC1CCOCC1)c1n[nH]cc1NC(=O)c1c(F)cccc1F", "effect on": "binding", "method": "competition with immobilised ligand", "concentration": "1 µM", "remaining binding [%]": 85}
{"Structure (SMILES)": "CN(C)c1ncc(F)c(-c2cnn3ncccc23)n1", "effect on": "binding", "concentration": "1 µM", "remaining binding [%]": 72}
{"Structure (SMILES)": "CN([C@@H]1CCc2c(CC(=O)O)c3ccccc3n2C1)S(=O)(=O)c1ccc(F)cc1", "effect on": "cell-free assay", "method": "competition with immobilised ligand", "concentration": "1 µM", "remaining binding [%]": 100}
{"Structure (SMILES)": "CNC(=O)[C@@H]1CC[C@@H](n2c(-c3ccc4cnccc4c3)nc3ccc(C(=O)NCc4cccc(C(N)=O)c4)cc32)C1", "effect on": "binding", "method": "competition with immobilised ligand", "concentration": "1 µM", "remaining binding [%]": 100}
{"Structure (SMILES)": "O=C(NCCCN1CCOCC1)c1ccc(Nc2ncc(Cl)c(-c3ccc(Cl)s3)n2)cc1", "effect on": "binding", "method": "competition with immobilised ligand", "concentration": "1 µM", "remaining binding [%]": 33}
{"Structure (SMILES)": "O=C(N1CCS(=O)(=O)CC1)N1C[C@H](c2ccc(OC(F)(F)F)cc2)C[C@H](c2nc(C3CC3)no2)C1", "effect on": "cell-free assay", "method": "competition with immobilised ligand", "concentration": "1 µM", "remaining binding [%]": 0}
{"Structure (SMILES)": "CN(c1nccc(-c2cnn3ncccc23)n1)C1CC1", "effect on": "binding", "concentration": "1 µM", "remaining binding [%]": 100}
{"Structure (SMILES)": "FC(F)(F)Oc1cccc(-c2cnc3ccc(-c4ccncc4)nn23)c1", "effect on": "cell-free assay", "method": "competition with immobilised ligand", "concentration": "5 µM", "remaining binding [%]": 45}
{"Structure (SMILES)": "Cc1nc(N2CC[C@@H](O)C2)ncc1-c1cc(C(F)(F)F)cc2[nH]ncc12", "effect on": "binding", "method": "competition with immobilised ligand", "concentration": "1 µM", "remaining binding [%]": 99}
{"Structure (SMILES)": "CN(C)c1nccc(-c2cnc3ncccn23)n1", "effect on": "binding", "concentration": "1 µM", "remaining binding [%]": 67}
{"Structure (SMILES)": "COc1cnc(Nc2cccc(S(N)(=O)=O)c2)nc1N1CCN(c2ccccc2)C(=O)C1", "effect on": "binding", "method": "competition with immobilised ligand", "concentration": "1 µM", "remaining binding [%]": 82}
{"Structure (SMILES)": "CNCc1ccccc1-c1csc([C@H](C)Nc2nc(C)nc3cc(OC)c(OC)cc23)c1", "effect on": "cell-free assay", "method": "competition with immobilised ligand", "concentration": "1 µM", "remaining binding [%]": 97}
{"Structure (SMILES)": "c1cncc(-c2cccc(Nc3nccc(NC4CCCCC4)n3)c2)c1", "effect on": "binding", "method": "competition with immobilised ligand", "concentration": "10 µM", "remaining binding [%]": 67}
{"Structure (SMILES)": "Cc1cnn2ncc(-c3ccnc(N(C)C)n3)c2c1", "effect on": "binding", "concentration": "1 µM", "remaining binding [%]": 83}
{"Structure (SMILES)": "Cc1cnc(Nc2ccc(C(=O)N3CCC(N4CCCC4)CC3)cc2)nc1-c1cc2ccccc2s1", "effect on": "binding", "method": "competition with immobilised ligand", "concentration": "1 µM", "remaining binding [%]": 8.3}
